Data: ChEMBL document CHEMBL1121449, “Synthesis and antineoplastic activity of hydroquinone dialdehydes” (J Med Chem, 1980)

Experiments:
Mus musculus [1] = assay: Tested for number of animal surviving at least 50 days out of 10 animal treated at dose of 1.25 mg/kg; format: functional
Procedure, shortened: (§1)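 Female CD-1 mice, Sarcoma 180 ascites, 0.1 mL of 10^7 cells/mL given ip. Drug in 0.9% NaCl, 5% ethanol, Tween 80, serially diluted with saline. Dosed ip at 0.5 mL daily for 6 days from 24 h post-implant; daily dose based on starting mean weight. T/C is the mean survival of treated mice dying before 50 days vs controls. Survivors are those alive ≥50 days out of those treated.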

Mus musculus [2] = assay: Tested for number of animal surviving at least 50 days out of 15 animal treated at dose of 5 mg/kg; format: functional; procedure, shortened: as §1
Mus musculus [3] = assay: Tested for change in body weight from onset to termination at dose of 0.63 mg/kg; format: functional
Procedure, shortened: (§2)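 Female CD-1 mice inoculated ip with 0.1 mL of 10^7 Sarcoma 180 ascites cells/mL. Drug in 0.9% NaCl with 5% ethanol and Tween 80, serially diluted in saline, given ip once daily for 6 days starting 24 h after implantation. Dose based on mean starting weight. Controls received saline. Weight change recorded from day 0 to day 7, as % change.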

Mus musculus [4] = assay: Tested for mean survival time treated animal not surviving 50 days as a percentage at dose of 5 mg/kg; format: functional; procedure, shortened: as §1
Mus musculus [5] = assay: Tested for mean survival time treated animal not surviving 50 days as a percentage at dose of 2.5 mg/kg; format: functional; procedure, shortened: as §1
Mus musculus [6] = assay: Tested for number of animal surviving at least 50 days out of 15 animal treated at dose of 2.5 mg/kg; format: functional; procedure, shortened: as §1
Mus musculus [7] = assay: Tested for change in body weight from onset to termination at dose of 10 mg/kg; format: functional
Procedure, shortened: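 Tumor-bearing mice were dosed ip once daily for 6 consecutive days from 24 h after ip tumor implantation; saline controls. Each group was weighed on day 7, the day after the last injection, and the change from the implantation day (day 0) was expressed as % body-weight change, used as a toxicity measure.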

Mus musculus [8] = assay: Tested for change in body weight from onset to termination at dose of 2.5 mg/kg; format: functional; procedure, shortened: as §2
[9] = Tested for inhibition of growth of sarcoma 180 cells in culture; format: functional, cell-based; conditions: Mus musculus
Procedure, shortened: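 Sarcoma 180 cells in suspension in Fischer's medium with 10% horse serum and penicillin/streptomycin, seeded at 10^4 cells/mL. Drug added from 10× stocks in 10% Me2SO/PBS, final 1–100 μM. Control cultures contained 1% Me2SO. Triplicate Coulter counts at 24, 48 and 72 h. IC50 read from a plot of inhibition of cell-number increase at 72 h versus concentration.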

Mus musculus [10] = assay: Tested for mean survival time treated animal not surviving 50 days as a percentage at dose of 0.31 mg/kg; format: functional; procedure, shortened: as §1
Mus musculus [11] = assay: Tested for change in body weight from onset to termination at dose of mg/kg; format: functional; procedure, shortened: as §2
Mus musculus [12] = assay: Tested for mean survival time treated animal not surviving 50 days as a percentage at dose of 1.25 mg/kg; format: functional; procedure, shortened: as §1
Mus musculus [13] = assay: Tested for number of animal surviving at least 50 days out of 5 animal treated at dose of 10 mg/kg; format: functional; procedure, shortened: as §1
Mus musculus [14] = assay: Tested for number of animal surviving at least 50 days out of 5 animal treated at dose of 0.63 mg/kg; format: functional; procedure, shortened: as §1
Mus musculus [15] = assay: Tested for mean survival time treated animal not surviving 50 days as a percentage at dose of 0.63 mg/kg; format: functional; procedure, shortened: as §1
Mus musculus [16] = assay: Tested for change in body weight from onset to termination at dose of 5 mg/kg; format: functional; procedure, shortened: as §2
Mus musculus [17] = assay: Tested for mean survival time treated animal not surviving 50 days as a percentage at dose of 10 mg/kg; format: functional; procedure, shortened: as §1
Mus musculus [18] = assay: Tested for change in body weight from onset to termination at dose of 1.25 mg/kg; format: functional; procedure, shortened: as §2
Mus musculus [19] = assay: Tested for number of animal surviving at least 50 days out of 5 animal treated at dose of 0.31 mg/kg; format: functional; procedure, shortened: as §1

SMILES: O=Cc1ccccc1C=O [ORTHO-PHTHALALDEHYDE]
- Survivors (Mus musculus [1]): 1
- Survivors (Mus musculus [2]): 0
- Activity (Mus musculus [3]): 5%
- Activity (Mus musculus [4]): 99%
- Mean survival time, treated vs control (T/C) (Mus musculus [5]): 154%
- Survivors (Mus musculus [6]): 0
- Activity (Mus musculus [7]): -3%
- Activity (Mus musculus [8]): 0%
- IC50 [9]: 12 µM
- Activity (Mus musculus [10]): 121%
- Activity (Mus musculus [11]): 15%
- Activity (Mus musculus [12]): 176%
- Survivors (Mus musculus [13]): 0
- Survivors (Mus musculus [14]): 0
- Activity (Mus musculus [15]): 193%
- Activity (Mus musculus [16]): -2%
- Activity (Mus musculus [17]): 43%
- Activity (Mus musculus [18]): 4%
- Survivors (Mus musculus [19]): 0
